Screening data as filed in PubChem.
Compounds with a hit are over-represented: about 2.7% of the library has one in this group of screens.
Tb hexokinase: T. brucei hexokinase 1 inhibition; recombinant TbHK1, G6PDH-coupled NADH A340; actives 0.11% (n = 220,000); AID 1430; inhibition, % at 10 µM;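 active = inhibition of 50% or more in the single-dose primary screen; inactive = inhibition below 50%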
Hck-Nef inh: human Hck-Nef kinase inhibition; P08631; Recombinant Hck-YEEI plus Nef, Z-Lyte FRET kinase assay; inhibition, % at 20 µM; actives 0.68% (n = 220,000);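 active = Hck-Nef kinase inhibition above about 50%, limit read from the data; inactive = inhibition below that limit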;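 note: 0% = DMSO with Hck plus Nef and 100% = Hck alone without Nef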
MDM2 E3 inh: Mdm2 E3 ligase (human) inhibition; signal enhancement, % at 5 µM; actives 0.11% (n = 210,000); Q00987; cell-based MDM2 ubiquitination luciferase reporter, 2 h; 0 = plate control, 100 = twice control, blank-subtracted;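 active = signal enhancement of 30% or more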;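 note: luminescence tracks abundance of the self-degrading MDM2-luciferase fusion protein; higher signal means inhibition of MDM2 E3 ligase activity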
Target sequence (Q00987 whole entry, looked up, the tested form may be a part): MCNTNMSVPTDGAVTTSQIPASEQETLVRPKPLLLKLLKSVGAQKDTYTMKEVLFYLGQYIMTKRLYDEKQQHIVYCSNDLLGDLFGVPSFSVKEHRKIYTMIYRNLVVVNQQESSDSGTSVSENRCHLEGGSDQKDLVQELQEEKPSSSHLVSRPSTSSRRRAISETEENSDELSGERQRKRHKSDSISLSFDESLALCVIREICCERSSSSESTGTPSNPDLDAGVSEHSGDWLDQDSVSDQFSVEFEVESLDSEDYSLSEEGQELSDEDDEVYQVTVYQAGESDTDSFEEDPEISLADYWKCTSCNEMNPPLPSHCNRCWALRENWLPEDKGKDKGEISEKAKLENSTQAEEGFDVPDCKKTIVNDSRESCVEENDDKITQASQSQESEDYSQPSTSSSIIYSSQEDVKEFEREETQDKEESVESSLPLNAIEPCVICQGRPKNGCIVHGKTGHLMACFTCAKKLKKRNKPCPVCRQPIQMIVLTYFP
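Test system: stable mammalian line carrying autodegrading MDM2–luciferase fusion reporter; quantity: 2000 cells in each well; times: 4 h cell settling then 2 h compound exposure, 37 °C; detection: luminescence with SteadyLite reagent, 15 min at room temperature; evaluation: percent signal gain over controls, blank-subtracted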
14-3-3 Bad inh: disrupts binding of bovine 14-3-3 zeta to phospho-Bad peptide. P63103. TR-FRET 14-3-3zeta/Dy647-pBad peptide displacement, 1 h. inhibition, % at 21.7 µM. actives 0.71% (n = 220,000). AID 781;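 active = inhibition above about 70%, limit read from the data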;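 note: 0% = full 14-3-3 plus peptide FRET controls and 100% = background without 14-3-3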
Wee1 degr inh: human Wee1 degradation inhibition, primary screen; actives 1.2% (n = 220,000); HeLa Luc-Wee1K328M stability, luciferase luminescence; 100% = proteasome inhibitor MG132 effect; reporter increase, % at 5 µM; P30291; AID 1321;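 active = activation above the mean of all tested compounds plus 3 SD, set per screening run, cut at about 8.8% in these data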;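 note: cells exposed to compound for 20 h before luminescence read; 0% = DMSO alone and 100% = MG132 at 30 µM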
Numbers without * were called inactive; . = not tested or not shown; [ ] = dose if it differs, or a comment.

SMILES	Tb hexokinase	Hck-Nef inh	MDM2 E3 inh	14-3-3 Bad inh	Wee1 degr inh
c1ccc(CSc2ccc(-c3ccccn3)nn2)nc1	2	9	-16	-17	9.7*
COc1cc(OC)c(S(=O)(=O)Nc2ccccc2N2CCOCC2)cc1NC(C)=O	-4	23	-9	-13	4
Cc1ccc(NC(=O)CC2C(=O)NCCN2C(=S)Nc2ccccc2)c(C)c1 (stereo not given)	2	0	-11	75*	-1
COC1=C/C(=C/c2c(N)n3nc(-c4ccc(C)cc4)sc3nc2=O)C=CC1=O	-24	-8	4	72*	2
COCc1nnc(NS(=O)(=O)c2ccc(NC(C)=O)cc2)s1	-5	1	-5	36	9.9*
COc1ccc(C(=O)ON=C2C=C(C)C(=O)C(C)=C2)cc1	3	-85	-10	-5	2
CCOC(=O)c1nnn(-c2nonc2N)c1-c1ccc(Br)cc1	2	0	-3	14	9.5*
O=C(CN1CCN(C(c2ccccc2)c2ccccc2)CC1)N1CCOCC1	-6	2	-20	73*	1
COc1ccc(C(NC=O)c2cc(OC)c(OC)cc2Br)cc1OC (stereo not given)	-4	3	-11	12	-3
OCCCNC(=S)Nc1ccc(Br)cc1Cl	-4	4	-8	-4	8.9*
CC(C)(O)C#Cc1ccc(CN2CCN(Cc3ccccc3)C(CCO)C2)s1 (stereo not given)	-5	1	-1	-5	3
O=C(N/N=C/c1ccccc1)c1ccco1	-19	17	-12	1	8
O=C(N=Nc1c(O)[nH]c2ccc([N+](=O)[O-])cc12)c1cc(-c2ccccc2Cl)nc2ccccc12	3	30	-1	94*[fluorescence artefact?]	3
CC(/C=C1\SC(=S)N(C(C(=O)O)c2ccccc2)C1=O)=C\c1ccccc1 (stereo not given)	4	75*	-5	11	-3
COCC(=O)n1nc(-c2ccccc2)nc1NCc1cccs1	-6	24	5	-1	14*
COc1cccc(CSc2nc3ccccc3[nH]2)c1	-2	0	-10	-3	9.0*
COc1ccc(OC)c(C(c2nnnn2CCC(C)C)N2CCN(C(=O)c3ccco3)CC2)c1 (stereo not given)	-19	-2	-7	48	3
COc1cc(C(O)P(=O)(OCCC(C)C)c2ccc(N(C)C)cc2)cc(OC)c1OC (stereo not given)	8	6	-11	-4	2
O=C(N/N=C\c1ccc(Cl)s1)c1cccs1	-60	0	31*	1	2
CC(=O)N1C(C)(C)CC(=NOC(=O)c2ccccc2)CC1(C)C	1	2	-8	92*	3
Nc1ccc(N2CCN(c3ccc(F)cc3)CC2)cc1	6	7	-10	-4	-4
Cc1c(Cc2ccccc2)c(=O)oc2cc(OC(=O)c3ccccc3)ccc12	0	33	-9	-2	3
C=CCN(c1cccc(C(F)(F)F)c1)S(=O)(=O)c1cccc(C(=O)OCC(=O)NCCC)c1	-7	0	116*	0	2
CCN(CC)C(=O)C1CCCN(Cc2ccccc2)C1 (stereo not given)	3	-7	.	80*	-2
CC(NC(=O)CSc1nc2ccc(N)cc2s1)c1ccccc1 (stereo not given)	-10	19	4	-21	-2
SMILES	Tb hexokinase	Hck-Nef inh	MDM2 E3 inh	14-3-3 Bad inh	Wee1 degr inh
CCCC(c1nnnn1CCOC)N1CCN(Cc2ccccc2)CC1 (stereo not given)	0	0	4	44	0
Cc1ccc(NC(=O)c2ccc(OCC3CCCO3)cc2)cc1 (stereo not given)	0	6	-30	-1	1
CCOC(=O)CNC(=O)CSc1nc2cccnc2n1C1CCCCC1	-1	-1	-13	.	-1
COc1ccc2c(c1)CCc1c(C(=O)NCC(C)C)noc1-2	-7	3	-37	61	1
Cc1ccsc1/C=N/NC(=O)C1C(=O)NCC1c1ccccc1 (stereo not given)	-21	21	-9	-5	-1
O=C(c1cccs1)n1nc(-c2ccccc2)nc1NCc1ccco1	-5	-19	-10	-4	0
O=C(CNC1CCCCCC1)Nc1ccccc1N1CCCCC1	8	-1	-7	57	8.9*
COc1ccc(C(=O)Nc2ccc(N3CCCCC3)cc2)cc1Br	21	2	-10	-14	0
CC1CCCN(CC(=O)Nc2ccc(S(=O)(=O)NC3CCCCC3)cc2)C1 (stereo not given)	3	1	-8	2	-1
O=C(OCc1nc2ccccc2[n+]([O-])c1C(=O)c1ccccc1)c1ccco1	-24	30	-15	4	0
Cc1cc(C)nc(NS(=O)(=O)c2ccc(Br)cc2)n1	-2	4	-4	85*	2
Nc1cc(Oc2cccnc2)cc([N+](=O)[O-])c1	-13	-4	-11	89*	1
Cc1n[nH]c(C)c1C(=O)CC1(O)C(=O)N(CCc2ccccc2)c2ccc(Cl)cc21 (stereo not given)	2	1	-11	-10	10*
CC(C)C1N=C(c2ccc3c(c2)OCO3)CC(c2ccccc2O)N1 (stereo not given)	-26	0	-2	11	9.4*
O=c1c2ccccc2nc2c3ccccc3cnn12	-11	19	-3	80*	4
CCOC(=O)c1cnc(/N=C/N(C)C)s1	-46	18	-20	97*	-2
COc1ccc(Nc2cc(C(=O)NCc3ccco3)c3ccccc3n2)cc1	-4	3	-20	10	11*
c1ccc(-c2ccc(OCCOCCn3cncn3)cc2)cc1	5	0	-2	73*	-2
Cc1ccc(Nc2nnc(SCC3CCCCO3)s2)cc1 (stereo not given)	-2	1	848*	4	5
COc1ccccc1-n1c(N)c(C(=O)NCC2CCCO2)c2nc3ccccc3nc21 (stereo not given)	-7	46	-7	12	-1
CC[C@@H](C)C(NC(=O)OC(C)(C)C)c1cn([C@@H](CCCCNC(=O)OC(C)(C)C)C(=O)N2CCN(C(=O)OC(C)(C)C)CC2)nn1 (stereo not given in full)	1	-4	.	23	0
Cc1sc2ncn(Cc3ccccc3F)c(=O)c2c1C	-6	15	-6	-2	4
O=C(CN1CCc2ccccc2C1)Nc1cccc(S(=O)(=O)N2CCCC2)c1	-2	-11	9	80*	0
COCc1nnc(NC(=O)c2ccccc2[N+](=O)[O-])s1	-3	-1	-8	0	-1
CCNc1nc2c(c(=O)n(Cc3ccccc3)c(=O)n2C)n1Cc1ccccc1	3	4	-3	-2	-2
CCOC(=O)COc1cc(N)c(Cl)cc1Cl	-1	25	8	-14	13*
Cc1onc(-c2c(Cl)cccc2Cl)c1/C(N)=N/OC(=O)C1CC1	-5	2	-17	-1	4
CCCn1nnnc1NCc1c(F)cccc1Cl	1	21	0	-3	-2
Cc1ccc(-c2c3c(=O)n(C)c(=O)n(C)c3cn2Cc2cccnc2)cc1	-1	2	2	0	24*
O=C(O)CC12CC3CC(C1)CC(n1ncc(NCc4ccccc4Cl)c(Cl)c1=O)(C3)C2	-23	9	-98	2	0
